Data taken from publication PMC9359405 (International Journal of Nanomedicine, 2022).

Key:
Assay type in all cases: in vivo, Wistar rats
[1] = tested on: MRP1; assay: Immunohistochemistry of efflux proteins in brain tissue; details: intranasal 1.25 mg/kg, 14 days, score 0-12
[2] = tested on: BCRP; assay: as above; details: intranasal 1.25 mg/kg, 14 days, score 0-12
[3] = tested on: P-gp; assay: as above; details: intranasal 1.25 mg/kg, 14 days, score 0-12
[4] = Pharmacokinetics in blood and vital organs; details: for CL/F: gavage; for AUC(0-t) / Cmax / MRT last / Tmax / half-life: male, Wistar, rat, po
How it was run: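 Male Wistar rats (200±20 g) received the test compound as an aqueous solution by gavage. Five rats were sampled at each of 11 times from 5 min to 24 h, and blood and organs were collected and weighed. Tissue homogenates (1% perchloric acid) and plasma (6% perchloric acid) were deproteinized, extracted into ethyl acetate at pH 11.8, and analysed by HPLC at 308 nm. Mean±SD, n=5.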

[5] = nasal NEs vs gavage HupA aqueous solution

In the case of `C/C=C1\[C@H]2C=C(C)C[C@]1(N)c1ccc(=O)[nH]c1C2` [HupA Solution, huperzine A], the “MRP1 protein expression (immunoreactive score)” value [1] is reported as “higher in the HupA aqueous solution group than in the blank control group”, the “BCRP protein expression (immunoreactive score)” value [2] is reported as “higher in the HupA aqueous solution group than in the blank control group” and the “P-gp protein expression (immunoreactive score)” value [3] is reported as “higher in the HupA aqueous solution group than in the blank control group”. For the same molecule, the CL/F ([4]; Brain) was 42.63 ± 7.93 mL·h, the CL/F ([4]; Heart) was 7.26 ± 0.05 mL·h and the CL/F ([4]; Kidney) was 0.91 ± 0.02 mL·h. It also gave a CL/F ([4]; Liver) of 2.88 ± 0.15 mL·h, a CL/F ([4]; Lung) of 4.03 ± 0.09 mL·h and a CL/F ([4]; Plasma) of 9.88 ± 0.89 mL·h. For the same molecule, the CL/F ([4]; Spleen) was 2.45 ± 0.03 mL·h, the AUC(0-t) ([4]; brain) was 28.6 ± 5.72 ng·h/mL and the Cmax ([4]; brain) was 15 ± 4.25 ng/mL. For the same molecule, the MRT last ([4]; brain) was 1.49 ± 0.12 h, the Tmax ([4]; brain) was 30 min and the half-life ([4]; brain) was 76.2 ± 9.6 min. The AUC(0-t) ([4]; heart) was 163 ± 5.85 ng·h/mL, the Cmax ([4]; heart) was 163 ± 7.33 ng/mL and the MRT last ([4]; heart) was 1.6 ± 0.05 h. For the same molecule, the Tmax ([4]; heart) was 30 min, the half-life ([4]; heart) was 133 ± 40.8 min and the AUC(0-t) ([4]; kidney) was 1350 ± 33.3 ng·h/mL. The Cmax ([4]; kidney) was 567 ± 40.6 ng/mL, the MRT last ([4]; kidney) was 2.78 ± 0.05 h and the Tmax ([4]; kidney) was 60 min. The half-life ([4]; kidney) was 126 ± 6 min, the AUC(0-t) ([4]; liver) was 424 ± 22.9 ng·h/mL and the Cmax ([4]; liver) was 256 ± 8.27 ng/mL. For the same molecule, the MRT last ([4]; liver) was 1.95 ± 0.04 h, the Tmax ([4]; liver) was 30 min and the AUC(0-t) ([4]; lung) was 288 ± 13 ng·h/mL. For the same molecule, the Cmax ([4]; lung) was 173 ± 14.1 ng/mL, the MRT last ([4]; lung) was 2.28 ± 0.06 h and the Tmax ([4]; lung) was 60 min. It also gave a half-life ([4]; lung) of 149 ± 7.8 min, an AUC(0-t) ([4]; plasma) of 119 ± 10.1 ng·h/mL and a Cmax ([4]; plasma) of 109 ± 8.99 ng/mL. For the same molecule, the MRT last ([4]; plasma) was 1.31 ± 0.12 h, the Tmax ([4]; plasma) was 30 min and the half-life ([4]; plasma) was 106 ± 49.8 min. It also gave an AUC(0-t) ([4]; spleen) of 485 ± 5.11 ng·h/mL, a Cmax ([4]; spleen) of 195 ± 4.58 ng/mL and an MRT last ([4]; spleen) of 2.03 ± 0.06 h. The Tmax ([4]; spleen) was 60 min, the “Concentration (C) of the drug in brain tissue at the same time point (order)” value [4, 5] was “CLf-HupA-NE>CHupA-NE>CHupA aqueous solution” and the “Duration of action in the brain (T) (order)” value [4, 5] was “TLf-HupA-NE>THupA-NE>THupA aqueous solution”.
